Source: ChEMBL document CHEMBL1133693, “Peptide and peptide mimetic inhibitors of antigen presentation by HLA-DR class II MHC molecules. Design, structure-activity relationships, and X-ray crystal structures” (J Med Chem, 2000)
Starred links: 1 amine or outer side, 2 acyl side, 3 side chain; linkers in the order of their positions; H or OH if unused. Non-standard residues stand in square brackets, D forms with d. Residues, ends and D or L forms follow the SMILES beside them. *: point of attachment. X11 = O=C([C@H](N[*:1])[C@H](O)[C@@H](O)[C@@H](O)CO)[*:2]; X3 = O=C([C@@H](N[*:1])[C@H](O)[C@H](O)[C@@H](O)CO)[*:2]; X10 = O=C([C@H](Cc1ccc2c(c1)OCO2)N[*:1])[*:2]; X4 = O=C([C@H](CC1CC2CCC1CC2)N[*:1])[*:2]; X5 = CC1CCC(C[C@@H](N[*:1])C(=O)[*:2])CC1; X6 = CC1CCC(C[C@H](N[*:1])C(=O)[*:2])CC1; Phe(3-F) = N[C@@H](Cc1cccc(F)c1)C(=O)O; Phe(3-I) = N[C@@H](Cc1cccc(I)c1)C(=O)O; NMeCha = CN[C@@H](CC1CCCCC1)C(=O)O; NMeR = CN[C@@H](CCCNC(=N)N)C(=O)O; Cha = N[C@@H](CC1CCCCC1)C(=O)O; NMeM = CN[C@@H](CCSC)C(=O)O; NMeS = CN[C@@H](CO)C(=O)O; NHCH(CH2OH)2 = OCC(CO)N*; NMeA = CN[C@@H](C)C(=O)O; Nle = CCCC[C@H](N)C(=O)O; NHCH2CH2OH = OCCN*

Key:
T-cell [1] = experiment: T-cell inhibitory potency relative to the IC50 of a(Cha)AAAKTAAAAa-NH2 in MHC class II DRB1*0401; assay type: functional, Homo sapiens
T-cell [2] = experiment: T-cell inhibitory potency relative to the IC50 of a(Cha)AAAKTAAAAa-NH2 iMHC class II DRB1*0101; assay type: functional, Homo sapiens
[3] = Mean relative potency is the ratio of potencies of 'Ac-(Cha)RAMASL-NH2' and compound, to inhibit MHC class II DRB1*0101
Summary of the method: (§1)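 Scintillation proximity competition assay. Test compounds competed against the radioligand, and bound counts were read by scintillation. Ac-(Cha)RAMASL-NH2 was run as standard competitor in every run. Potency is the ratio of standard IC50 to compound IC50.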

[4] = Mean relative potency is the ratio of potencies of 'Ac-(Cha)RAMASL-NH2' and compound, to inhibit MHC class II DRB1*0401; summary of the method: as §1
Cathepsin B (Bos taurus) = Cathepsin B (Bos taurus) (UniProt P07688); experiment: Percent of original compound remaining with cathepsin B after incubation for 4 hrs was determined by HPLC

Structure (SMILES)	Mean relative potency [3]	Mean relative potency [4]	% remaining (Cathepsin B (Bos taurus)) [%]	T-cell inhibition (T-cell [1])	T-cell inhibition (T-cell [2])
CSCC[C@H](NC(=O)[C@@H]1Cc2ccccc2CN1C(=O)[C@H](CCCN=C(N)N)NC(=O)[C@H](CC1CCCCC1)NC(C)=O)C(=O)N(C)[C@@H](C)C(=O)N[C@@H](CO)C(=O)N(C)[C@@H](C)C(N)=O				1.5	0.86
CSCC[C@H](NC(=O)[C@H](CCSC)NC(=O)[C@H](CCCN=C(N)N)NC(=O)[C@H](CC1CCCCC1)NC(C)=O)C(=O)N[C@@H](C)C(=O)N[C@@H](CO)C(N)=O (Ac-[Cha]RMMAS-NH2)	1.38	0.85			
CSCC[C@H](NC(=O)[C@H](CCSC)NC(=O)[C@H](CCCN=C(N)N)NC(=O)[C@H](CC1CCCCC1)NC(C)=O)C(=O)N[C@@H](C)C(=O)N[C@@H](CO)C(=O)N[C@@H](CC(C)C)C(N)=O (Ac-[Cha]RMMASL-NH2)	1.05	0.88			
CSCC[C@H](NC(=O)[C@H](c1ccccc1)N(C)C(=O)[C@H](CCCN=C(N)N)NC(=O)[C@H](CC1CCCCC1)NC(C)=O)C(=O)N[C@@H](C)C(=O)N[C@@H](CO)C(=O)N[C@H](C(N)=O)C(C)(C)C				3.2	5.37
CSCC[C@H](NC(=O)[C@H](C)NC(=O)[C@H](CCCN=C(N)N)NC(=O)[C@H](CC1CC2CCC1C2)NC(C)=O)C(=O)N[C@@H](C)C(=O)N[C@@H](CO)C(=O)N[C@@H](CC(C)C)C(N)=O (stereo in doubt; 2)	0.52	1.71			
CSCC[C@H](NC(=O)[C@H](c1ccccc1)N(C)C(=O)[C@H](CCCN=C(N)N)NC(=O)[C@H](CC1CCCCC1)NC(C)=O)C(=O)N(C)[C@@H](C)C(=O)N[C@@H](CO)C(=O)N[C@H](C(N)=O)C(C)(C)C				2.5	7.8
CSCC[C@H](NC(=O)[C@H](C)NC(=O)[C@H](CCCN=C(N)N)NC(=O)[C@H](CC1CCCCC1)NC(C)=O)C(=O)N[C@H](C)C(=O)N[C@@H](CO)C(=O)N[C@H](C(N)=O)C(C)(C)C	1.64	1.46			
CC[C@@H](C)[C@H](NC(=O)[C@H](C)NC(=O)[C@H](CCCN=C(N)N)NC(=O)[C@H](CC1CCCCC1)NC(C)=O)C(=O)N[C@@H](C)C(=O)N[C@@H](CO)C(=O)N[C@@H](CC(C)C)C(N)=O	0.36	1.01			
CSCC[C@H](NC(=O)[C@H](C)NC(=O)[C@H](CCCN=C(N)N)NC(=O)[C@H](CC1CCCCC1)NC(C)=O)C(=O)N[C@H](C)C(=O)N[C@@H](CO)C(=O)N(C)[C@@H](CC(C)C)C(N)=O	0.85	0.77	0		
CSCC[C@H](NC(=O)[C@H](C)NC(=O)[C@H](CCCN=C(N)N)NC(=O)[C@H](CC1CC2CCC1C2)NC(C)=O)C(=O)N[C@@H](C)C(=O)N[C@@H](CO)C(=O)N[C@@H](CC(C)C)C(N)=O (stereo in doubt; 6)	0.96	0.92			
CSCC[C@H](NC(=O)[C@@H](NC(=O)[C@H](CCCN=C(N)N)NC(=O)[C@H](CC1CCCCC1)NC(C)=O)C(C)(C)C)C(=O)N(C)[C@@H](C)C(=O)N[C@@H](CO)C(=O)N[C@H](C(N)=O)C(C)(C)C				1.5	2.9
CSCC[C@H](NC(=O)[C@H](C)NC(=O)[C@H](CCCN=C(N)N)NC(=O)[C@H](CC1CCC(C)CC1)NC(C)=O)C(=O)N[C@@H](C)C(=O)N[C@@H](CO)C(=O)N[C@@H](CC(C)C)C(N)=O (some centres not stated) (Ac-[X6]RAMASL-NH2)	1.37	1.71			
CSCC[C@H](NC(=O)[C@H](C)NC(=O)[C@H](CCCN=C(N)N)NC(=O)[C@H](CC1CCCCC1)NC(C)=O)C(=O)N1CCCC[C@@H]1C(=O)N[C@@H](CO)C(=O)N[C@@H](CC(C)C)C(N)=O	0.55	1.08			
CSCC[C@H](NC(=O)[C@H](C)NC(=O)[C@H](CCCN=C(N)N)NC(=O)[C@@H](CC1CC2CCC1C2)NC(C)=O)C(=O)N[C@@H](C)C(=O)N[C@@H](CO)C(=O)N[C@@H](CC(C)C)C(N)=O (some centres not stated)	1.31	1.53			
CC(=O)N[C@@H](CC1CCCCC1)C(=O)N[C@@H](CCCN=C(N)N)C(=O)N[C@@H](C)C(=O)N[C@@H](CC(C)C)C(=O)N[C@@H](C)C(=O)N[C@@H](CO)C(=O)N[C@@H](CC(C)C)C(N)=O (Ac-[Cha]RALASL-NH2)	0.55	0.54			

Continued, in another order:

Mean relative potency [3]	Mean relative potency [4]	% remaining (Cathepsin B (Bos taurus)) [%]	Structure (SMILES)	T-cell inhibition (T-cell [1])	T-cell inhibition (T-cell [2])
0.046	0.005		CSCC[C@@H](C(=O)N[C@@H](C)C(=O)N[C@@H](CO)C(=O)N[C@@H](CC(C)C)C(N)=O)N(C)C(=O)[C@H](C)NC(=O)[C@H](CCCN=C(N)N)NC(=O)[C@H](CC1CCCCC1)NC(C)=O (Ac-[Cha]RA[NMeM]ASL-NH2)		
1.37	0.7		CSCC[C@H](NC(=O)[C@H](C)NC(=O)[C@H](CCCN=C(N)N)NC(=O)[C@H](CC1CCCCC1)NC(C)=O)C(=O)N1CCC[C@@H]1C(=O)N[C@@H](CO)C(=O)N[C@@H](CC(C)C)C(N)=O		
0.59	0.15		CSCC[C@H](NC(=O)[C@H](CCSC)NC(=O)[C@H](CCCN=C(N)N)NC(=O)[C@H](CC1CCCCC1)NC(C)=O)C(=O)N[C@@H](C)C(N)=O (Ac-[Cha]RMMA-NH2)		
0.77	0.4		CCCC[C@H](NC(=O)[C@H](C)NC(=O)[C@H](CCCN=C(N)N)NC(=O)[C@H](CC1CCCCC1)NC(C)=O)C(=O)N[C@@H](C)C(=O)N[C@@H](CO)C(=O)N[C@@H](CC(C)C)C(N)=O (Ac-[Cha]RA[Nle]ASL-NH2)		
0.68	1.55		CSCC[C@H](NC(=O)[C@H](CCSC)NC(=O)[C@H](CCCN=C(N)N)NC(=O)[C@H](CC1CCCCC1)NC(C)=O)C(=O)N[C@@H](C)C(=O)NC(CO)CO (Ac-[Cha]RMMA-{NHCH(CH2OH)2})		
1.31	1.65		CSCC[C@H](NC(=O)[C@H](C)NC(=O)[C@H](CCCN=C(N)N)NC(=O)[C@H](Cc1ccc2c(c1)OCO2)NC(C)=O)C(=O)N[C@@H](C)C(=O)N[C@@H](CO)C(=O)N[C@@H](CC(C)C)C(N)=O (Ac-[X10]RAMASL-NH2)		
0.5	0.97		CSCC[C@H](NC(=O)[C@H](C)NC(=O)[C@H](CCCN=C(N)N)NC(=O)[C@H](CC1CCCCC1)NC(C)=O)C(=O)N[C@@H](C)C(=O)N(C)[C@@H](CO)C(=O)N[C@@H](CC(C)C)C(N)=O (Ac-[Cha]RAMA[NMeS]L-NH2)		
0.25	0.67		CSCC[C@H](NC(=O)[C@H](C)NC(=O)[C@H](CCCN=C(N)N)NC(=O)[C@H](CC1CCCCC1)N(C)C(C)=O)C(=O)N[C@@H](C)C(=O)N[C@@H](CO)C(=O)N[C@@H](CC(C)C)C(N)=O (Ac-[NMeCha]RAMASL-NH2)		
0.001	0.001		CSCC[C@H](NC(=O)[C@H](C)NC(=O)[C@H](CCCN=C(N)N)N(C)C(=O)[C@H](CC1CCCCC1)NC(C)=O)C(=O)N[C@@H](C)C(=O)N[C@@H](CO)C(=O)N[C@@H](CC(C)C)C(N)=O (Ac-[Cha][NMeR]AMASL-NH2)		
0.5	0.81		CSCC[C@H](NC(=O)[C@H](CCCN=C(N)N)NC(=O)[C@H](CC1CCCCC1)NC(C)=O)C(=O)N[C@@H](CCSC)C(=O)N[C@@H](C=O)[C@H](O)[C@@H](O)[C@@H](O)CO (Ac-[Cha]RMM[X11]-aldehyde)		
0.68	1.22		CSCC[C@H](NC(=O)[C@H](C)NC(=O)[C@H](CCCN=C(N)N)NC(=O)[C@H](CC1CC2CCC1CC2)NC(C)=O)C(=O)N[C@@H](C)C(=O)N[C@@H](CO)C(=O)N[C@@H](CC(C)C)C(N)=O (some centres not stated) (Ac-[X4]RAMASL-NH2)		
1.17	0.93		CSCC[C@H](NC(=O)[C@H](C)NC(=O)[C@H](CCCN=C(N)N)NC(=O)[C@@H](CC1CCC(C)CC1)NC(C)=O)C(=O)N[C@@H](C)C(=O)N[C@@H](CO)C(=O)N[C@@H](CC(C)C)C(N)=O (some centres not stated) (Ac-[X5]RAMASL-NH2)		
0.17	1.19		CSCC[C@H](NC(=O)[C@H](C)NC(=O)[C@H](CCCN=C(N)N)NC(=O)[C@H](Cc1cccc(F)c1)NC(C)=O)C(=O)N[C@@H](C)C(=O)N[C@@H](CO)C(=O)N[C@@H](CC(C)C)C(N)=O (Ac-[Phe(3-F)]RAMASL-NH2)		
0.33	1.04		CSCC[C@H](NC(=O)[C@H](CCSC)NC(=O)[C@H](CCCN=C(N)N)NC(=O)[C@H](CC1CCCCC1)NC(C)=O)C(=O)N[C@@H](C)C(=O)NCCO (Ac-[Cha]RMMA-NHCH2CH2OH)		
1.02	0.56		CSCC[C@H](NC(=O)[C@H](C)N(C)C(=O)[C@H](CCCN=C(N)N)NC(=O)[C@H](CC1CCCCC1)NC(C)=O)C(=O)N[C@@H](C)C(=O)N[C@@H](CO)C(=O)N[C@@H](CC(C)C)C(N)=O (Ac-[Cha]R[NMeA]MASL-NH2)		
1.4	1.6		CSCC[C@H](NC(=O)[C@H](C)NC(=O)[C@H](CCCN=C(N)N)NC(=O)[C@H](CC1CCCCC1)NC(C)=O)C(=O)N[C@H](C)C(=O)N[C@@H](CO)C(=O)N[C@@H](CC(C)C)C(=O)N(C)C		
0.61	1.56		CSCC[C@H](NC(=O)[C@H](C)NC(=O)[C@H](CCCN=C(N)N)NC(=O)[C@H](Cc1cccc(I)c1)NC(C)=O)C(=O)N[C@@H](C)C(=O)N[C@@H](CO)C(=O)N[C@@H](CC(C)C)C(N)=O (Ac-[Phe(3-I)]RAMASL-NH2)		
0.12	0.16		CSCC[C@H](NC(=O)[C@H](CCCN=C(N)N)NC(=O)[C@H](CC1CCCCC1)NC(C)=O)C(=O)N[C@@H](CCSC)C(=O)N[C@H](C=O)[C@H](O)[C@H](O)[C@@H](O)CO (Ac-[Cha]RMM[X3]-aldehyde)		
